Compounds with a hit are over-represented: about 4.4% of the library has one in this group of screens.
MPTP inh – blocks calcium-induced mitochondrial swelling | inhibition, % at 10 µM | isolated mouse mitochondria, Ca2+ swelling absorbance, 30 min | 1.4% of 360,000 active;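 active means inhibition of 50% or more, scaled per plate between neutral and stimulator controls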;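 further: 0% = DMSO wells given calcium and 100% = 1 mM EGTA wells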
GRIN3A LBD mod – modulators (binders) of human NR3A ligand-binding domain | NR3A LBD differential scanning fluorimetry, Tm shift; 0% = protein alone, 100% = glycine-bound protein | Tm shift relative to glycine control, % at 25 µM | 2.5% of 340,000 active;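 active means melting temperature shift of at least 10% of the positive control shift, at one fixed dose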
SENP1 FRET inh – inhibitors of human SENP1 SUMO protease catalytic domain | inhibition, % at 10 µM | 0.21% of 360,000 active | recombinant SENP1 catalytic domain, CyPet-SUMO1-YPet FRET cleavage | AID 624204;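 active means inhibition at least 30% at 10 µM, raw YFP signal under a set limit, fluorescence ratio 0.5 to 1.5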;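 further: 0% = enzyme with DMSO and 100% = no enzyme wells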
Target sequence (Q9P0U3 419-644 limits assumed): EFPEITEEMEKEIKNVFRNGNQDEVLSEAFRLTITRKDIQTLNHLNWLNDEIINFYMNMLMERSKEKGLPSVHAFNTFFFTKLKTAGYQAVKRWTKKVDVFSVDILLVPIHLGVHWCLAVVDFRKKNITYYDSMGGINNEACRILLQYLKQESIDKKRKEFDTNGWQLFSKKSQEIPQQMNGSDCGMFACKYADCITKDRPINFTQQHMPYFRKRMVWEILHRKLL
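system = hSENP1 catalytic domain, recombinant | reagent = SFCypet-SUMO1-SFYpet substrate at 25 nM | doses = one dose per compound, 10 µM, 0.5% DMSO | incubation = enzyme reaction for 50 min at room temperature, dark | measured by = FRET, CFP and YFP emission | controls = no-enzyme low, enzyme-DMSO high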
EBI2 block – blocks human EBI2 receptor beta-arrestin signaling. AID 651636. P32249. 0.81% of 360,000 active. EBI2 beta-arrestin recruitment, luminescence, 7a,25-OHC stimulated. inhibition, % at 5 µM; in the data active means inhibition above about 38%;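 further: enzyme fragment complementation signal reports receptor beta-arrestin coupling in cells; 0% = agonist plus DMSO wells and 100% = wells without agonist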
Target sequence (P32249 whole entry, looked up, the tested form may be a part): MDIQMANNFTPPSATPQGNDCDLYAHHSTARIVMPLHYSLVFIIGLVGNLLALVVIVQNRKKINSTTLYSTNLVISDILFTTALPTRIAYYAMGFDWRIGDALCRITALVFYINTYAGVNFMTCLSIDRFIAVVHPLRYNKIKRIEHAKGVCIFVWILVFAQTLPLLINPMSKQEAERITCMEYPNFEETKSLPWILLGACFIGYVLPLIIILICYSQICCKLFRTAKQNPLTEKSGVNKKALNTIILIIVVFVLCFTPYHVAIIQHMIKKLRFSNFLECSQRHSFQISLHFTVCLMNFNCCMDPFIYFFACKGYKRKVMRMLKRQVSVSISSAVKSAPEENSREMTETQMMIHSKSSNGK
MPTP counter – Rhodamine 123 counter-screen of mitochondrial pore hits; shares compounds with MPTP inh; isolated mitochondria, membrane potential, Rhodamine 123 fluorescence; inhibition, % at 10 µM; 78% of 5,000 active; in the data active means inhibition above about 22%;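 further: 0% = DMSO vehicle and 100% = positive control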
MPTP abs DR – dose response confirmation of mitochondrial permeability transition pore inhibitors; shares compounds with MPTP inh; isolated mitochondria swelling, absorbance; IC50, µM; 58% of 780 active; in the data active means IC50 below about 20 µM
MPTP counter DR – MPTP inhibitor counter-screen activity, dose response; shares compounds with MPTP inh; isolated mitochondria counterscreen, fluorescence read-out; 49% of 780 active; IC50, µM; in the data active means IC50 below about 80 µM
Starred values were filed as active, the others as inactive; i = inactive; x = not tested or not shown.

SMILES	MPTP inh	GRIN3A LBD mod	SENP1 FRET inh	EBI2 block	MPTP counter	others
Cc1ccccc1/C=N/Nc1nc2ccccc2[nH]1	2.6	-5.6	1.4	-0.6	x
Cc1ccc(C23CC4CC(CC(CN)(C4)C2)C3)cc1	80.1*	-1.0	-0.2	3.2	-14.6	MPTP abs DR=4.99*;MPTP counter DR=74.6*
CC(Cc1cccs1)NC(=S)Nc1ccc(Cl)cc1 (stereo not drawn)	83.3*	4.6	0.7	-7.7	94.9*
C/C(=N\Nc1nncc2ccccc12)c1ccc(O)cc1	-1.1	8.4	1.0	-6.7	x
Cc1cccc(OCCC(=O)Nc2ccc(F)c(Cl)c2)c1	78.2*	-5.0	1.4	-1.5	79.1*
CCCN1CCC(NC(=O)Nc2ccc(Br)cc2)CC1	61.4*	1.4	1.0	-2.5	76.3*
Cc1ccc(-c2csc(/C(C#N)=C(\O)CCl)n2)cc1	91.2*	-1.2	-7.6	12.6	64.5*
CCOc1ccccc1N1CCN(C(=O)Nc2ccc(F)c(Cl)c2)CC1	88.0*	-1.3	-1.4	15.8	92.8*
CC1Cc2cc(S(=O)(=O)NCc3ccccc3)ccc2N1C(=O)C1CCC1 (stereo not drawn)	72.2*	-0.2	-0.7	-3.7	53.2*
CCN(CC(=O)Nc1c(F)cccc1F)C(=O)CCNC(=O)c1ccc([N+](=O)[O-])cc1	-0.3	1.0	0.6	-3.1	x
CCC[C@H](CN[C@@H](CNC)[C@H](C)CC)NCCc1cc(C(F)(F)F)cc(C(F)(F)F)c1	10.4	4.0	1.7	-12.3	x
C=CCN(C(=O)Cn1c(C(=O)OC)cc2oc(C)cc21)c1ccccc1	-0.5	-1.3	-1.7	4.5	x
Cc1occc1C(=O)NNS(=O)(=O)c1ccc([N+](=O)[O-])cc1	-3.3	-1.0	0.6	13.6	x
CC(C)(C)Nc1nc2nonc2nc1NC(C)(C)C	93.2*	-2.5	1.4	9.3	99.1*
COc1cscc1C(=O)O	2.6	0.2	0.1	-4.1	x
CC(C)Cc1csc(NC(=O)c2ccc(Cl)cc2)c1C(=O)O	90.2*	-10.2	2.5	-6.6	88.0*
CCOC(=O)C1CC2=C(CCCC2=O)NC1=O (stereo not drawn)	-1.6	0.2	-1.4	-4.1	x
O=C(NCc1ccncc1)c1ccc(Oc2ccccc2)cc1	75.6*	1.0	0.8	9.3	38.7*
COc1ccc(CN2CCN(CCCCOc3ccc(Cl)cc3)CC2)c(OC)c1OC	66.3*	-1.0	2.6	14.6	28.9*
O=C(Nc1cc(S(=O)(=O)Nc2ccccc2Cl)ccc1O)c1cc2c(s1)CCCC2	89.1*	11.9*	-1.4	1.0	82.9*
CCOC(=O)C1CCCN(S(=O)(=O)c2ccc(S(=O)(=O)N(CC)CC)cc2)C1 (stereo not drawn)	96.7*	1.4	1.5	-11.3	102.3*
COc1ccc2[nH]c(C)c(CCNC(=S)Nc3cc(C)cc(C)c3)c2c1	-0.1	0.3	-0.3	9.3	x
O=S(=O)(Nc1nc2ccccc2s1)c1ccc(Cl)s1	78.2*	0.3	0.2	0.9	79.7*
O=C(NC(NC(=S)Nc1ccccc1C(=O)O)C(Cl)(Cl)Cl)c1ccccc1 (stereo not drawn)	6.0	3.6	2.1	0.8	x
CC(C)(C)CC(C)(C)SSc1n[nH]c(=S)s1	51.0*	0.5	1.2	-56.7	36.7*
SMILES	MPTP inh	GRIN3A LBD mod	SENP1 FRET inh	EBI2 block	MPTP counter	others
O=C(Nc1ccccc1NC(=O)c1c(F)c(F)c(F)c(F)c1F)c1c(F)c(F)c(F)c(F)c1F	93.1*	-0.3	3.3	-16.0	94.8*
CC(C)(C)C1CCc2c(sc(NC(=O)CSc3ncn[nH]3)c2C#N)C1 (stereo not drawn)	52.0*	2.0	-6.5	-9.6	66.4*
CCSc1nsc(NC(=O)Nc2ccccc2Cl)n1	63.0*	4.6	1.4	-1.4	89.8*
CCCCNCCOCCOc1ccccc1-c1ccccc1	82.9*	2.4	0.2	-3.8	-4.1	MPTP abs DR=i;MPTP counter DR=>80
CC(C)(C)C(c1nc2ccccc2[nH]1)n1c(-c2cc(Cl)cc(Cl)c2)nc2ccccc21 (stereo not drawn)	2.7	x	-2.4	-33.9	x
CC(C)(C)C(=O)Nc1ccc(Sc2ccc([N+](=O)[O-])cc2)cc1	95.6*	-3.3	2.2	13.2	93.4*
CCN(C[C@H]1N[C@@](C)(C(=O)OC)[C@H]2C(=O)N(C)C(=O)[C@@H]12)C(=O)Nc1ccc(C(F)(F)F)cc1	-0.8	0.8	0.7	-5.4	x
Cc1nnsc1C(=O)NC(=O)Nc1ccc(F)c(Cl)c1	58.6*	0.0	-1.2	-3.9	76.2*
Oc1ccc(Br)cc1-c1cc(-c2ccccc2F)[nH]n1	63.3*	9.7	0.5	37.7	57.7*
O=C(CSc1ccccn1)Nc1ccc2c(c1)OCCO2	4.0	3.6	-0.6	-1.9	x
CC[C@@H]1C(c2ccccc2)=NN(c2ccc(Br)cc2)[C@H]1C(=O)N1CCOC1=O	0.1	8.7	-24.1	7.7	x
O=C(Nc1ccc(F)cc1)Nc1ccccc1N1CCCCC1	85.0*	2.6	-0.3	-17.9	77.4*
COc1ccc(CCC(=O)Nc2ccc(Cl)c(S(=O)(=O)N3CCCC3)c2)cc1	96.3*	-0.5	-0.2	6.7	85.0*
Oc1ccc(/C=N/Nc2ccccc2)cc1	1.5	-0.6	-2.7	-4.1	x
Cc1ccc(S(=O)(=O)N2CCN(C(=O)Cc3ccccc3)CC2)cc1C	-1.6	1.4	0.1	21.1	x
COCCCNCCCCOc1ccc(Br)cc1C	63.3*	-5.2	0.1	-3.8	-13.2	MPTP abs DR=8.65*;MPTP counter DR=>80
Cc1ccc(C(=O)Nc2ccc(Br)c(C(F)(F)F)c2)cc1	94.1*	10.3*	2.9	-5.4	83.0*
Cc1cc(C2=NNC(=NC3CC3)SC2)c(C)n1-c1c(C)n(C)n(-c2ccccc2)c1=O	0.9	-0.7	-2.2	-0.2	x
COc1cccc(C(O)c2nc(-c3cc4ccccc4o3)cs2)c1 (stereo not drawn)	5.1	x	4.3	-8.5	x
CCCOc1ccc(S(=O)(=O)NNC(=O)c2cc3ccccc3o2)cc1	66.1*	-1.8	1.7	-10.9	31.4*
CC1CCN(CCCNC(=O)C2CC(=O)N(C3CCCCCC3)C2)CC1 (stereo not drawn)	-0.7	-0.4	-0.2	0.2	x
O=C(Nc1ccc(Cl)cc1)N(C1=NCCC1)c1ccc(OC(F)F)cc1	89.6*	22.6*	1.1	0.0	99.3*
O=C(N/N=C/c1cc(Cl)cc([N+](=O)[O-])c1O)NC12CC3CC(CC(C3)C1)C2	83.9*	-5.1	1.8	14.0	5.0
COc1ccc(-n2cc(C(=O)c3cc(Cl)ccc3O)cc(C#N)c2=O)cc1	-0.4	-11.6	8.9	-6.5	x
C(=N\NC1=Nc2cccc3cccc1c23)/c1ccccc1	1.5	-1.9	-20.3	33.7	x

Screens from PubChem BioAssay.
